Hits are enriched below; roughly 4.8% of the tested compounds scored in any of these assays.
ATG4B inhibitor – ATG4B protease inhibitors, primary screen, biochemical, fluorescence, uHTS; ATG4B cleavage of LC3-PLA2, NBD-HPC fluorescence, 1 h; Cysteine protease ATG4B (Homo sapiens), Q9Y4P1; inhibition, % at 8.33 µM; 340,000 tested, 0.51% active; in the data active means inhibition above about 40%
NALP1 inh – NALP1 inflammasome inhibitors in reconstituted yeast, colorimetric, S. cerevisiae, triplicate retest | 280,000 tested, 0.61% active | S. cerevisiae NALP1/ASC/caspase-1 growth, X-gal OD620, 72 h | inhibition, % at 10 µM; in the data active means inhibition mostly above about 24%, no sharp cut-off; inactive means mostly below about 32%
NLRP3 yeast inh – NALP3 inflammasome inhibitors in reconstituted yeast, primary screen, luminescence, uHTS; Yeast reconstituted NLRP3/ASC/caspase-1, beta-gal luminescence, 24 h; inhibition, % at 10 µM; 330,000 tested, 0.39% active; AID 2825, 2010;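 active means inhibition of 50% or more; inactive means inhibition below 50%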
Calb FLC – C. albicans growth inhibition with fluconazole, primary screen, CaCi-2 strain, Alamar Blue fluorescence. C. albicans CaCi-2 (fluconazole-resistant clinical isolate) + fluconazole, 48 h. growth inhibition, % (test concentration not listed). 300,000 tested, 0.57% active;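 active means growth inhibition above about 58% in most replicates, limit read from the data, passing the limit was not always enough; inconclusive means exactly half the replicates above a set limit; inactive means most replicates below a set limit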;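 further: all wells also contain fluconazole at 8 µg/ml as a sub-toxic cotreatment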
UCH37 inh – inhibitors of human UCH37 deubiquitinase, primary screen, biochemical, Ub-AMC cleavage, fluorescence | purified proteasome/UCH37 | inhibition, % (concentration not given with the values) | 330,000 tested, 0.33% active;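 active means mean inhibition over replicate wells above about 20%, limit read from the data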
Target sequence (Q9Y5K5 whole entry, looked up): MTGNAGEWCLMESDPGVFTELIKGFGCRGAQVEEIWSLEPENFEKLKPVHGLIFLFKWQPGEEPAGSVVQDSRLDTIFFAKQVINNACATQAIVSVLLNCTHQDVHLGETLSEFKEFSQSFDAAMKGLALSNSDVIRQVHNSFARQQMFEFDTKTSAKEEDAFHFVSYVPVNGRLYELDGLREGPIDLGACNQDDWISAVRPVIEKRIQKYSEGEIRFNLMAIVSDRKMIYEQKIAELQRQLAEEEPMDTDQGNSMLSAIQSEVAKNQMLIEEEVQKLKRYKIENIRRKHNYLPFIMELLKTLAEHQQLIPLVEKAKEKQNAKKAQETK
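Material: Human UCH37 enzyme supplied as purified proteasome complex | Schedule: 30 min compound-proteasome preincubation then 25 min substrate reaction, room temperature | Detection: AMC fluorescence from Ub-AMC cleavage, excitation 355 nm, emission 460 nm | Benchmarks: Wells without proteasome as full block, compound-free enzyme plus substrate as uninhibited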
ALR inh – inhibitors of human ALR sulfhydryl oxidase, primary screen, biochemical, H2O2 detection, HRP-luminol luminescence, single point. purified ALR, DTT oxidation. inhibition, % (test concentration not listed). 290,000 tested, 3.8% active. AID 485317, 2010;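 active means mean replicate inhibition above about 79%, with every replicate also reaching it, limit read from the data; inconclusive means only one of the two criteria met; inactive means mean below limit and not every replicate reaching it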
Target sequence (P55789 whole entry, looked up): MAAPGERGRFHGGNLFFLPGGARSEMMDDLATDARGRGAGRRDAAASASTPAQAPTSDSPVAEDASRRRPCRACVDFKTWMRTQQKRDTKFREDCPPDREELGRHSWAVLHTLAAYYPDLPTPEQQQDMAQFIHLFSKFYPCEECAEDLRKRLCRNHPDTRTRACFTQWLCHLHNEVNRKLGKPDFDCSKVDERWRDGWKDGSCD
Numbers stand for hits; i = inactive; ? = inconclusive; nt = no result shown.

SMILES	ATG4B inhibitor	NALP1 inh	NLRP3 yeast inh	Calb FLC	UCH37 inh	ALR inh
CNC(=O)Nc1cc(C(F)(F)F)cc(C(F)(F)F)c1	i	i	i	85.8	i	i
COc1ccc(C=NNC(=O)C(C)n2nnc3ccccc32)cc1OC (configuration not stated)	nt	nt	nt	nt	i	nt
CC(=O)Oc1ccc(C=NNC(=O)CCSc2ccccc2)cc1	nt	nt	nt	nt	i	nt
CCCN(Cc1ccc(N(C)C)cc1)CC1CC1	i	i	i	i	i	i
Cc1c(O)ccc(C(=O)CN2CCN(c3ccccc3F)CC2)c1O	i	i	i	i	i	i
Cc1ccc(CNc2ccc(CNc3ncn[nH]3)cc2)cc1	i	i	i	i	i	i
CCOc1cc(CNCC(O)c2ccccc2)cc(Cl)c1OC (configuration not stated)	i	i	i	?	i	99
COc1cc(/C=C(\C#N)c2nnc(N3CCOCC3)n2-c2ccccc2)ccc1O	i	i	i	i	i	99
COc1cc(C(=O)NN=Cc2ccc(OC)c(CN3CCN(c4ccc(F)cc4)CC3)c2)ccc1O	nt	nt	nt	nt	i	nt
CC(Oc1ccccc1)C(=O)N1CCN=C1SCc1ccccc1 (configuration not stated)	i	i	i	i	i	i
COc1cc(C=C(c2nc3ccccc3s2)c2nc3ccccc3s2)ccc1O	i	nt	i	i	i	i
CSc1nc(N(C)CCO)c2sc3nc(-c4ccco4)c4c(c3c2n1)CCC4	i	i	i	i	i	97.8
Cc1ccsc1C(=O)NN=C/C=C/c1ccccc1[N+](=O)[O-]	nt	nt	nt	nt	i	nt
OCCN(CCO)c1ccc2ccccc2c1	i	i	i	i	i	98
S=c1nc(-c2ccccc2Cl)n(Cc2cccnc2)c2c1CCCC2	i	i	i	i	i	99.5
CCN(CCNC(=O)CN1CCN(Cc2ccc(Cl)cc2)C1=O)c1ccccc1	i	i	i	i	i	98
Cc1cc(=O)[nH]c(SCCCOc2ccc(F)cc2)n1	i	41	i	i	i	nt
CCOc1ccc2ccccc2c1C=Nn1cncn1	nt	nt	nt	nt	i	nt
O=C(O)c1ccccc1Nc1ccc(OC(F)F)cc1	i	i	i	i	i	99.6
Cc1[nH]c2ccccc2c1C(=O)CSc1ccccc1	i	i	i	i	i	i
CC(C)CC(NC(=O)c1ccccc1)C(=O)OCC(=O)Nc1ccc(Br)cn1 (configuration not stated)	i	i	i	i	i	99
CCNC(=O)NC(=O)CSc1ccccc1F	i	i	i	i	i	i
COc1ccc(-c2nc(CS(=O)CC(=O)NCCN3CCCCCC3)c(C)o2)cc1OC (configuration not stated)	i	i	i	i	i	100
CCOC(=O)C1CCN(C2=NC(=O)/C(=C/c3ccc(Cl)cc3)S2)CC1	i	i	i	i	i	96
NS(=O)(=O)c1ccc(CCNC(=O)CN2CCN(c3ccccc3O)CC2)cc1	i	i	i	i	i	99
SMILES	ATG4B inhibitor	NALP1 inh	NLRP3 yeast inh	Calb FLC	UCH37 inh	ALR inh
O=c1[nH]cnc(O)c1C(c1ccc2c(c1)OCO2)c1c(O)nc[nH]c1=O	i	28	i	i	i	i
Cc1cccc(NC(=O)NNS(=O)(=O)c2ccc(F)cc2)c1	i	i	i	i	i	nt
CCN(CC)c1cnn(CC(=NOC)c2ccc(Cl)cc2)c(=O)c1Br	nt	nt	nt	nt	i	nt
O=C(NN=Cc1cccnc1)c1cccc(F)c1	nt	nt	nt	nt	i	nt
COc1ccc(C(=O)NCCNC(C)=O)cc1S(=O)(=O)NCc1ccc(Cl)cc1	i	28.2	i	i	i	i
CCCCCCCC1CC(C(C)=NNC(N)=O)OC1=O (configuration not stated)	nt	nt	nt	nt	i	nt
O=C(O)c1ccccc1CSC1=NCCS1	i	i	i	i	i	97.8
CCOC(=O)/C(C#N)=C\c1ccc(O)c(OC)c1	i	i	i	i	i	99
Cn1nc(-c2ccc(Cl)cc2)c2cc(C(=O)NC3CC3)sc21	i	i	i	i	i	84.0
CCOc1cccc2cc(-c3csc(NC(=O)CCC(=O)NCCN4CCCCC4C)n3)c(=O)oc12 (configuration not stated)	i	i	i	i	i	99
CCOc1cc(/C=N/NC(=O)Nc2ccccc2)ccc1O	i	i	i	i	nt	99
C=CCn1c(-c2cccc(Cl)c2)n[nH]c1=S	i	i	i	i	i	?
Cc1nc2sc(C#N)c(N)c2c2c1CCCC2	i	i	i	i	i	i
CCCOc1cccc(C(=O)Nc2cccnc2)c1	i	i	i	110.2	i	i
O=C(NC(=S)Nc1cc([N+](=O)[O-])ccc1O)c1ccc2c(c1)OCO2	i	i	i	i	i	i
CCCCn1c(=O)[nH]c(=O)c2c1nc(-c1ccc(-c3ccccc3Br)o1)n2CC	i	i	i	104	i	i
COc1cc(C=NNC(=O)CSCc2ccc([N+](=O)[O-])cc2)cc(OC)c1OC	nt	nt	nt	nt	i	nt
CC(C)CCNC(=O)CC1Nc2c3ccccc3nc(=S)n2C1=O (configuration not stated)	i	i	i	i	i	i
NC(CCN1CCOCC1)=NO	nt	nt	nt	nt	i	nt
CCOC(=O)c1cc2sc(C)cc2n1CC(=O)N1CCc2ccccc21	i	i	i	i	i	i
Cc1ccc(C=NNC(=O)c2cc(OCC(F)(F)F)ccc2OCC(F)(F)F)cc1	nt	nt	nt	nt	i	nt
CC(=NNC(=S)NCc1ccccc1)c1ccc(Cl)cc1	nt	nt	nt	nt	i	nt
CCNc1nc(NCC)nc(NN=Cc2cc(OC)c(OC)c(OC)c2)n1	nt	nt	nt	nt	i	nt
CC(C)c1ccc(/C=C/C(=O)Nc2ccc(CN3CCOCC3)cc2)cc1	i	40	i	i	i	i
CCOc1cc(C=NNc2cccc(C(=O)O)c2)ccc1OCC(=O)N1CCCCC1	nt	nt	nt	nt	i	nt
SMILES	ATG4B inhibitor	NALP1 inh	NLRP3 yeast inh	Calb FLC	UCH37 inh	ALR inh
CCCOc1ccc(/C=C2\SC(=S)N(CC3CCCO3)C2=O)cc1 (configuration not stated)	i	i	i	i	i	i
O=C(NNC(=S)Nc1ccccc1)c1ccc(O)cc1	i	nt	i	i	i	99.0
CON=Cc1ccc(Oc2ccc([N+](=O)[O-])cc2[N+](=O)[O-])c(OC)c1	nt	nt	nt	nt	i	nt
Cc1cccc(CN2CCN(CCCc3ccccc3)CC2)c1	nt	31	i	i	i	nt
Oc1ccccc1/C=N/Nc1ccccc1	i	i	i	i	nt	98.8
O=C(CCN1CCOCC1)N1CCCC(Nc2ccc(F)cc2)C1 (configuration not stated)	i	i	i	i	i	i
